Source: ChEMBL document CHEMBL1152351, “Synthesis of a series of novel dihydroartemisinin derivatives containing a substituted chalcone with greater cytotoxic effects in leukemia cells” (Bioorg Med Chem Lett, 2009)
Calls of active or inactive are those of the source. The calls are words filed in the database; no cut-off is given here.

Columns and labels:
P388 [1] = assay: Growth inhibition of adriamycin-resistant mouse P388 cells after 72 hrs by trypan blue exclusion assay; format: functional
HL-60 [2] = assay: Inhibition of human HL60 cell proliferation after 72 hrs by trypan blue exclusion assay; format: functional
In short: (§1)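 HL-60 cells treated 72 h, then counted with trypan blue exclusion. IG50 is the concentration giving 50% inhibition of proliferation. IC50 is the concentration giving 50% loss of viability.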

HL-60 [3] = assay: Growth inhibition of human HL60 cells at 1 uM after 72 hrs by trypan blue exclusion assay; format: functional, cell-based
HL-60 [4] = assay: Cytotoxicity against human HL60 cells after 72 hrs by trypan blue exclusion assay; format: functional, cell-based; conditions: HL-60, 72 h; in short: as §1
HL-60 [5] = assay: Cell cycle arrest in human HL60 cells assessed as accumulation at subG1 phase at 0.8 uM after 24 hrs using propidium iodide staining by flow cytometry; format: functional
In short: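 HL-60 cells exposed 24 h; propidium iodide staining, then flow cytometry. The subG1 population is scored as apoptotic cells. Mean ± SD from three independent experiments.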

P388 [6] = assay: Growth inhibition of mouse P388 cells after 72 hrs by trypan blue exclusion assay; format: functional
HL-60 [7] = assay: Induction of apoptosis in human HL60 cells assessed as occurrence of nuclear shrinkage, blebbing and apoptotic bodies at 0.2 uM after 24 hrs by acridine orange and ethidium bromide staining; format: functional
In short: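 HL-60 cells exposed 12 h and 24 h, stained with acridine orange and ethidium bromide, and viewed by fluorescence microscopy. Cells showing nuclear shrinkage, blebbing or apoptotic bodies were scored apoptotic. Percentage taken from 300 cells counted. Mean ± SD of three independent experiments.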

HL-60 [8] = assay: Induction of apoptosis in human HL60 cells assessed as DNA fragmentation at 0.8 uM after 24 hrs using ethidium bromide staining by DNA gel electrophoresis; format: functional, cell-based
In short: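 HL-60 cells exposed 24 h. DNA resolved by gel electrophoresis and the fragmented DNA visualized by ethidium bromide staining.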

HL-60 [9] = assay: Induction of apoptosis in human HL60 cells assessed as DNA fragmentation at 4 uM after 24 hrs using ethidium bromide staining by DNA gel electrophoresis; format: functional, cell-based
In short: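 HL-60 cells treated 24 h; DNA fragmentation resolved by DNA gel electrophoresis and visualized after ethidium bromide staining.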

HL-60 [10] = assay: Cell cycle arrest in human HL60 cells assessed as accumulation at subG1 phase at 4 uM after 24 hrs using propidium iodide staining by flow cytometry; format: functional, cell-based
In short: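 HL-60 cells exposed 24 h; propidium iodide staining, flow cytometry; apoptotic cells scored as sub-G1 fraction. Three independent experiments, mean ± SD.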

HL-60 [11] = assay: Induction of apoptosis in human HL60 cells assessed as occurrence of nuclear shrinkage, blebbing and apoptotic bodies at 2 uM after 24 hrs by acridine orange and ethidium bromide staining; format: functional, cell-based
In short: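 HL-60 cells treated 12 h and 24 h; stained with acridine orange and ethidium bromide, fluorescence microscopy; cells with nuclear shrinkage, blebbing or apoptotic bodies counted as apoptotic among 300 cells observed; percentage calculated. Three independent experiments, mean ± SD.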

Structure (SMILES)	IG50 (HL-60 [2]) [µM]	growth inhibition (GI) (HL-60 [3])	IC50 (HL-60 [4]) [nM]	other results
C[C@H]1[C@@H](OCCOc2ccc(C(=O)/C=C/c3ccc(Br)cc3)cc2)O[C@@H]2O[C@]3(C)CC[C@H]4[C@H](C)CC[C@@H]1[C@@]24OO3	0.04	inactive	80	Activity (P388 [1]): 0.155 µM; Activity (HL-60 [5]): 80%; Activity (P388 [6]): 0.098 µM; Activity (HL-60 [7]): 50%; Activity (HL-60 [8]): Active
COc1ccc(/C=C/C(=O)c2ccc(OCCO[C@H]3O[C@@H]4O[C@]5(C)CC[C@H]6[C@H](C)CC[C@@H]([C@H]3C)[C@@]46OO5)cc2)cc1	0.214	inactive	147	
C[C@H]1[C@@H](OCCOc2ccc(C(=O)/C=C/c3ccccc3)cc2)O[C@@H]2O[C@]3(C)CC[C@H]4[C@H](C)CC[C@@H]1[C@@]24OO3	0.208	inactive	193	
CCOc1ccc(/C=C/C(=O)c2ccc(OCC(=O)O[C@@H]3O[C@@H]4O[C@]5(C)CC[C@H]6[C@H](C)CC[C@@H]([C@H]3C)[C@@]46OO5)cc2)cc1	0.286	inactive	734	
COc1cc(/C=C/C(=O)c2ccc(OCCO[C@H]3O[C@@H]4O[C@]5(C)CC[C@H]6[C@H](C)CC[C@@H]([C@H]3C)[C@@]46OO5)cc2)cc(OC)c1OC	0.07	inactive	219	
COc1cccc(/C=C/C(=O)c2ccc(OCCO[C@H]3O[C@@H]4C[C@]5(C)CC[C@H]6[C@H](C)CC[C@@H]([C@H]3C)[C@@]46OO5)cc2)c1OC	0.079	inactive	194	
C[C@H]1[C@H](OC(=O)COc2ccc(C(=O)/C=C/c3ccc(Br)cc3)cc2)O[C@@H]2O[C@]3(C)CC[C@H]4[C@H](C)CC[C@@H]1[C@@]24OO3	0.314	inactive	636	
C[C@H]1[C@@H](OCCOc2ccc(C(=O)/C=C/c3ccc4c(c3)OCO4)cc2)O[C@@H]2O[C@]3(C)CC[C@H]4[C@H](C)CC[C@@H]1[C@@]24OO3	0.059	inactive	89	IG50 (P388 [1]): 0.178 µM; Activity (HL-60 [5]): 80%; IG50 (P388 [6]): 0.096 µM; Activity (HL-60 [7]): 50%; Activity (HL-60 [8]): Active
COc1cccc2c1C(=O)c1c(O)c3c(c(O)c1C2=O)C[C@@](O)(C(=O)CO)C[C@@H]3O[C@H]1C[C@H](N)[C@H](O)[C@H](C)O1 [DOXORUBICIN]				IG50 (P388 [1]): 3.73 µM; IG50 (P388 [6]): 0.019 µM
COc1ccc(/C=C/C(=O)c2ccc(OCCO[C@H]3O[C@@H]4O[C@]5(C)CC[C@H]6[C@H](C)CC[C@@H]([C@H]3C)[C@@]46OO5)cc2)cc1OC	0.09	inactive	300	
CCOc1ccc(/C=C/C(=O)c2ccc(OCCO[C@H]3O[C@@H]4O[C@]5(C)CC[C@H]6[C@H](C)CC[C@@H]([C@H]3C)[C@@]46OO5)cc2)cc1	0.121	inactive	110	
COc1ccc(/C=C/C(=O)c2ccc(OCC(=O)O[C@@H]3O[C@@H]4O[C@]5(C)CC[C@H]6[C@H](C)CC[C@@H]([C@H]3C)[C@@]46OO5)cc2)cc1	0.174	inactive	394	
C[C@H]1[C@@H](O)O[C@@H]2O[C@@]3(C)CC[C@H]4[C@H](C)CC[C@@H]1[C@@]24OO3 [ARTENIMOL]	0.73		2900	Activity (HL-60 [9]): Active; Activity (HL-60 [10]): Active; Activity (P388 [1]): 1.51 µM; Activity (P388 [6]): 2.3 µM; Activity (HL-60 [11]): Active
C[C@H]1[C@@H](OCCOc2ccc(C(=O)/C=C/c3ccc(Cl)cc3)cc2)O[C@@H]2O[C@]3(C)CC[C@H]4[C@H](C)CC[C@@H]1[C@@]24OO3	0.106	inactive	130	
C[C@H]1[C@@H](OCCOc2ccc(C(=O)/C=C/c3ccccc3Cl)cc2)O[C@@H]2O[C@]3(C)CC[C@H]4[C@H](C)CC[C@@H]1[C@@]24OO3	0.119	inactive	136	
COc1ccccc1/C=C/C(=O)c1ccc(OCCO[C@H]2O[C@@H]3O[C@]4(C)CC[C@H]5[C@H](C)CC[C@@H]([C@H]2C)[C@@]35OO4)cc1	0.165	inactive	134	
C[C@H]1[C@H](OC(=O)COc2ccc(C(=O)/C=C/c3ccc(Cl)cc3)cc2)O[C@@H]2O[C@]3(C)CC[C@H]4[C@H](C)CC[C@@H]1[C@@]24OO3	0.276	inactive	537	
O=C(/C=C/c1ccccc1)c1ccccc1		inactive		
